Test results: ChEMBL document CHEMBL5036331 (J Med Chem, 2021)
≈ marks a conversion by molar mass, not a printed value.

Columns and labels:
[1] = Aqueous solubility of the compound at pH 6.5 for 24 hrs by HPLC-MS/MS; format: physicochemical
[2] = Clearance in Wistar-Han rat hepatocytes at 1 uM measured for 2 to 90 mins by LC-MS/MS; format: ADME, cell-based, Hepatocyte; conditions: time 2-90 min; for CLhep predicted at 1 µM: Wistar-Han
A2780 = test: cells; format: functional, cell-based; conditions: Homo sapiens, A2780, 96 h
[3] = Apparent permeability of the compound across apical side to basolateral side in human CaCo-2 cells at 2 uM incubated for 2 hrs; format: ADME, cell-based
How it was run: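 Caco-2 monolayers with TEER of at least 400 Ω·cm². Compound (predissolved in DMSO) added apically or basolaterally at a final 2 μM and incubated 2 h at 37 °C, in triplicate. Both compartments were sampled before and after, MeOH-precipitated and analysed by LC–MS/MS. Papp = (Vr/P0)(1/S)(P2/t).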

[4] = Clearance in Wistar-Han rat blood at 0.3 to 0.5 mg/kg, iv measured upto 24 hrs by HPLC with LC-MS/MS; format: ADME, organism-based; conditions: dose 0.3-0.5 mg/kg
[5] = Volume of distribution at steady state in Wistar-Han rat blood at 0.3 to 0.5 mg/kg, iv measured upto 24 hrs by HPLC with LC-MS/MS; format: ADME, organism-based; conditions: dose 0.3-0.5 mg/kg, read-out: Vdss
[6] = Half life in Wistar-Han rat blood at 0.3 to 0.5 mg/kg, iv measured upto 24 hrs by HPLC with LC-MS/MS; format: ADME, organism-based; conditions: dose 0.3-0.5 mg/kg
[7] = Aqueous solubility of the compound at pH 4 for 24 hrs by HPLC-MS/MS; format: physicochemical
[8] = Clearance in Wistar-Han rat Liver microsomes at 1 uM measured for 2 to 90 mins by LC-MS/MS; format: ADME, Microsome; conditions: time 2-90 min
MOLM-13 [9] = test: Antitumor activity against human MOLM-13 cells xenografted in AML mouse model assessed as tumor volume by measuring T/C ratio at 15 mg/kg, iv qd; format: functional
How it was run: (§1)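 Nude mouse MOLM-13 AML xenograft. Compound dosed iv on the stated schedule, starting 5 days after tumor cell inoculation. Tumor volumes were followed. T/C ratio was taken from mean tumor volumes at the time point when the vehicle group was sacrificed, with significance tested against vehicle controls.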

MOLM-13 [10] = test: Antitumor activity against human MOLM-13 cells xenografted in AML mouse model assessed as tumor volume by measuring T/C ratio at 35 mg/kg, iv administered once in 3 days; format: functional; conditions: time 3 day; how it was run: as §1
MOLM-13 [11] = test: Antitumor activity against human MOLM-13 cells xenografted in AML mouse model assessed as tumor volume by measuring T/C ratio at 65 mg/kg, iv administered once in 5 days; format: functional; conditions: time 5 day; how it was run: as §1
MOLM-13 [12] = test: cells; format: functional, cell-based; conditions: Homo sapiens, MOLM-13, 96 h
[13] = Efflux ratio of apparent permeability across basolateral to apical side over apical to basolateral side in human Caco2 cells at 2 uM incubated for 2 hrs; conditions: Caco-2
[14] = Metabolic stability in Wistar-Han rat hepatocytes at 1 uM measured for 2 to 90 mins by LC-MS/MS; format: ADME, cell-based, Hepatocyte; conditions: time 2-90 min

Row | solubility at 24 h [1] [µg/mL] | CLhep predicted at 1 µM [2] [mL/min/kg] | IC50 (A2780) [nM] | Papp A→B at 2 h, 2 µM [3] [×10⁻⁶ cm/s] | SMILES | further results
1 | – | – | – | 16.8 | COc1cc(F)ccc1-c1nc(Nc2cc(F)cc(CS(C)(=N)=O)c2)ncc1F (stereo in doubt) | CLH ([2]; 1 µM): 31.7 mL/min/kg; solubility at 24 h [7]: 30 µg/mL (≈ 71 µM); CLH [8]: 26.7 mL/min/kg; clearance [4]: 21.7 mL/min/kg; Vd [5]: 1.6 L/kg; half-life [6]: 60 min; T/C (MOLM-13 [9]): 0.26; T/C (MOLM-13 [10]): 0.26; T/C (MOLM-13 [11]): 0.34
2 | 5 (≈ 11.5 µM) | 38.3 | – | – | COc1cc(CS(C)(=N)=O)cc(Nc2ncc(F)c(-c3ccc(F)cc3OC)n2)c1 (stereo unspecified) | –
3 | 103 (≈ 254 µM) | 18.3 | 46 | 2.3 | COc1cc(F)ccc1-c1nc(Nc2cncc(CS(C)(=N)=O)c2)ncc1F (stereo unspecified) | efflux ratio at 2 h, 2 µM [13]: > 10
4 | – | 41.7 | – | – | COc1cc(F)ccc1-c1nc(Nc2cc(F)c(F)c(CS(C)(=N)=O)c2)ncc1F (stereo unspecified) | Stability [14]: Stable

Further lines, the compound ahead of its results:

Row | SMILES | solubility at 24 h [1] [µg/mL] | CLhep predicted at 1 µM [2] [mL/min/kg] | IC50 (A2780) [nM] | Papp A→B at 2 h, 2 µM [3] [×10⁻⁶ cm/s] | further results
5 | COc1cc(F)ccc1-c1nc(Nc2cc(F)cc(CS(=N)(=O)CCCN)c2)ncc1F (stereo unspecified) | 294 (≈ 632 µM) | 18.3 | 226 | – | –
6 | COc1cc(F)ccc1-c1nc(Nc2cc(F)cc(CS(C)(=N)=N)c2)ncc1F | 155 (≈ 368 µM) | 35 | 184 | 5 | clearance [4]: 55 mL/min/kg; Vd [5]: 2.2 L/kg; half-life [6]: 36 min
7 | COc1cc(F)ccc1-c1cc(Nc2cc(C[S@](C)(=N)=O)ccn2)ncc1F | – | – | 52 | – | IC50 (MOLM-13 [12]): 42 nM
